Assay results reported in PMC7655718 (The Journal of antibiotics, 2020).
Values after ≈ are worked out from the molar mass of the structure shown. Read-outs that look alike come from different tables or passages of the source.

Assays:
[1] = test system: S. aureus BAA-2312 (Sa12); experiment: MIC, microdilution with resazurin; assay type: cell-based; details: Staphylococcus aureus, BAA2312, read-out: MIC Sa12
In short: (§1)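 Compounds dissolved in DMSO at 2 mg/mL. Overnight blood-agar colonies were suspended in PBS to 0.5 McFarland, then diluted in Mueller Hinton broth to about 1x10^6 cfu/mL with resazurin (1:1000 of 0.1% w/v stock). Twofold DMSO dilutions were added 1:40, giving 50 to 0.4 μg/mL at 2.5% DMSO. Incubation was 35 °C for 16-20 h. Blue/non-turbid wells counted as inhibited, pink/turbid as grown.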

[2] = test system: A. baumannii ATCC 19606 (type strain, Ab06); experiment: MIC and MBC; assay type: cell-based, Acinetobacter baumannii; details: for MIC Ab06: A. baumannii ATCC 19606 (type strain)
In short: as §1

[3] = test system: B. subtilis ATCC 6623 (Bs); experiment: MIC, microdilution with resazurin; assay type: cell-based, Bacillus subtilis; details: Bacillus subtilis, ATCC6623, read-out: MIC Bs
[4] = test system: A. baumannii ATCC 747 (Ab47); experiment: MIC, microdilution with resazurin; assay type: cell-based, Acinetobacter baumannii; details: for MIC Ab47: A. baumannii ATCC 747; for MIC: Acinetobacter baumannii, ATCC747, read-out: MIC Ab47
In short: as §1

[5] = test system: S. aureus ATCC 33592 (Sa92); experiment: MIC, microdilution with resazurin; assay type: cell-based; details: Staphylococcus aureus, ATCC33592, read-out: MIC Sa92
In short: as §1

[6] = test system: S. aureus ATCC 25923 (Sa23); experiment: MIC, microdilution with resazurin; assay type: cell-based; details: Staphylococcus aureus, ATCC25923, read-out: MIC Sa23
In short: as §1

[7] = test system: S. aureus ATCC 700699 (Sa99); experiment: MIC, microdilution with resazurin; assay type: cell-based; details: Staphylococcus aureus, ATCC700699, read-out: MIC Sa99
In short: as §1

[8] = test system: S. aureus ATCC 33591 (Sa91); experiment: MIC, microdilution with resazurin; assay type: cell-based; details: Staphylococcus aureus, ATCC33591, read-out: MIC Sa91
In short: as §1

[9] = test system: A. baumannii ATCC BAA-1605 (Ab05); experiment: MIC, microdilution with resazurin; assay type: cell-based, Acinetobacter baumannii
In short: as §1

[10] = test system: S. epidermidis 700296 (Se); experiment: MIC, microdilution with resazurin; assay type: cell-based; details: Staphylococcus epidermidis, read-out: MIC Se
In short: as §1

[11] = test system: tested A. baumannii strains; experiment: MIC, text summary over A. baumannii strains; assay type: cell-based, Acinetobacter baumannii
In short: as §1

[12] = test system: tested Gram-positive bacterial strains; experiment: MIC, text summary over tested Gram-positive strains; assay type: cell-based
[13] = test system: A. baumannii ATCC 19606 (Ab06); experiment: BacLight membrane permeability assay; assay type: cell-based, Acinetobacter baumannii; details: Ab06, versus positive control colistin at comparable MIC
[14] = test system: S. aureus ATCC 33599 (MRSA); experiment: BacLight membrane permeability assay; assay type: cell-based, Staphylococcus aureus; details: versus positive control vancomycin
[15] = test system: A. baumannii ATCC 19606; experiment: Time kill assay; assay type: cell-based, Acinetobacter baumannii; details: 4xMIC; for time kill effect: 24 hours at 35 °C
In short: (§2)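 Growth curves by optical density set the log phase. Log-phase bacteria (about 2 h shaking in Mueller Hinton broth II) were diluted in warm broth to about 3x10^6 cfu/mL. They were exposed to compound at 4xMIC (other multiples where indicated), in triplicate, at 35 °C. Colistin (A. baumannii) or vancomycin (S. aureus) and DMSO were included. Samples at 0, 2, 4, 6, 8, 10, 12 and 24 h were counted by drop plate on blood agar (18-24 h, 35 °C). Log cfu/mL was plotted against time.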

[16] = test system: human embryonic kidney cell line (HEK293); experiment: Toxicity against HEK293 cell line; assay type: cell-based; details: HEK293 IC50 over MIC; as high as
[17] = test system: S. aureus ATCC 33599 (MRSA); experiment: MIC and MBC; assay type: cell-based, Staphylococcus aureus; parameters: MBC as multiple of the MIC: unit not given beside the values
In short: as §1

[18] = test system: S. aureus ATCC 33599 (MRSA); experiment: Time kill assay; assay type: cell-based, Staphylococcus aureus
In short: as §2

[19] = test system: S. aureus ATCC 25923 biofilm formation; experiment: Biofilm inhibition assay; assay type: cell-based, Staphylococcus aureus; details: 2xMIC, MIC and 0.5xMIC concentrations, 24 hours
In short: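 Blood-agar culture was suspended in PBS (0.5 McFarland), then diluted 1:100 in yeast extract casamino acid broth (about 1x10^6 cfu/mL). Compound at 2xMIC, MIC and 0.5xMIC was added before biofilm formation, in triplicate, with broth-only and bacteria+DMSO controls. Incubation was 35 °C for 24 h. Wells were PBS-washed, dried, stained with 0.1% crystal violet, solubilised in 33% acetic acid and read at 620 nm. % inhibition = [1−(ODcompound−ODbroth)/(ODdmso−ODbroth)]×100, from mean and SD.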

[20] = test system: S. aureus ATCC 25923 preformed biofilm; experiment: Biofilm destruction assay; assay type: cell-based, Staphylococcus aureus; details: 2xMIC
In short: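 Biofilm was first grown in 96-well plates for 24 h at 35 °C and washed with PBS to remove unadhered cells. Fresh yeast extract casamino acid broth was added with compound at 2xMIC, MIC or 0.5xMIC, or DMSO, in triplicate, plus broth-only wells. Incubation was 35 °C for 24 h. Crystal violet was stained, solubilised and read at 620 nm. % destruction = [1−(ODcompound−ODbroth)/(ODdmso−ODbroth)]×100, from triplicate means.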

[21] = Acinetobacter baumannii, ATCC19606, read-out: MIC Ab06
[22] = Acinetobacter baumannii, ATCC19606
[23] = Staphylococcus aureus, ATCC33599|MRSA

## O=C(O)c1ccc(-n2cc(/C=N/Nc3cccc(Br)c3)c(-c3ccc4ccccc4c3)n2)cc1 [Compound 17]
[1]
  MIC: 6.25 µg/mL (≈ 12.2 µM)
[2]
  MIC Ab06: moderately inhibited the growth
[2]; [21]
  MIC: 12.5 µg/mL (≈ 24.4 µM)
[3]
  MIC: 3.12 µg/mL (≈ 6.11 µM)
[4]
  MIC Ab47: did not inhibit the growth
  MIC: > 50 µg/mL
[5]
  MIC: 1.56 µg/mL (≈ 3.05 µM)
[6]
  MIC: 6.25 µg/mL (≈ 12.2 µM)
[7]
  MIC: 1.56 µg/mL (≈ 3.05 µM)
[8]
  MIC: 6.25 µg/mL (≈ 12.2 µM)
[9]
  MIC Ab05: did not inhibit the growth
[10]
  MIC: 6.25 µg/mL (≈ 12.2 µM)

## O=C(O)c1ccc(-n2cc(/C=N/Nc3ccc(F)c(Cl)c3)c(-c3ccc4ccccc4c3)n2)cc1 [Compound 22]
[1]
  MIC: 3.12 µg/mL (≈ 6.44 µM)
[11]
  activity against A. baumannii strains: moderate growth inhibitor
[12]
  antimicrobial activity against the tested strains: potent inhibitors of tested Gram-positive strains
[2]; [22]
  MBC: 50 µg/mL (≈ 103 µM)
  MIC: 6.25 µg/mL (≈ 12.9 µM)
[2]; [21]
  MIC: 6.25 µg/mL (≈ 12.9 µM)
[3]
  MIC: 6.25 µg/mL (≈ 12.9 µM)
[4]
  MIC: 12.5 µg/mL (≈ 25.8 µM)
[5]
  MIC: 1.56 µg/mL (≈ 3.22 µM)
[13]
  membrane disrupting ability, PI/SYTO-9 ratio: better membrane disrupting ability
[14]
  membrane disruption activity, PI/SYTO-9 ratio: more potent membrane disruption activity than vancomycin
[6]
  MIC: 3.12 µg/mL (≈ 6.44 µM)
[7]
  MIC: 0.78 µg/mL (≈ 1.61 µM)
[8]
  MIC: 6.25 µg/mL (≈ 12.9 µM)
[10]
  MIC: 3.12 µg/mL (≈ 6.44 µM)

## colistin [reference compound]
[2]
  MIC Ab06: 3.125 µg/mL
[2]; A. baumannii ATCC 19606, Table 2
  MIC: 3.125 µg/mL
[2]; A. baumannii ATCC 19606, concentration killing 99.9% or greater
  MBC: 6.25 µg/mL
[4]
  MIC Ab47: 1.56 µg/mL
[15]
  time to completely kill the starting population: ≤ 4 h
  time kill effect: immediate bactericidal effect
[9]
  MIC Ab05: 3.125 µg/mL

## O=C(O)c1ccc(-n2cc(/C=N/Nc3ccc(Br)cc3)c(-c3ccc4ccccc4c3)n2)cc1 [Compound 18]
[1]
  MIC: 12.5 µg/mL (≈ 24.4 µM)
[2]; [22]
  MBC: 12.5 µg/mL (≈ 24.4 µM)
  MIC: 1.56 µg/mL (≈ 3.05 µM)
[2]; [21]
  MIC: 1.56 µg/mL (≈ 3.05 µM)
[3]
  MIC: 6.25 µg/mL (≈ 12.2 µM)
[4]
  MIC Ab47: moderate growth inhibitor
  MIC: 6.25 µg/mL (≈ 12.2 µM)
[5]
  MIC: 3.12 µg/mL (≈ 6.11 µM)
[15]
  time kill effect: bacteriostatic effect
[15]; through 24 hours
  increase in log10 cfu/mL of the bacterial population: ≤ 2 fold
[6]
  MIC: 6.25 µg/mL (≈ 12.2 µM)
[7]
  MIC: 0.78 µg/mL (≈ 1.53 µM)
[8]
  MIC: 12.5 µg/mL (≈ 24.4 µM)
[9]
  MIC Ab05: moderate growth inhibitor
[10]
  MIC: 12.5 µg/mL (≈ 24.4 µM)

## O=C(O)c1ccc(-n2cc(/C=N/Nc3ccc(Cl)cc3Cl)c(-c3ccc4ccccc4c3)n2)cc1 [Compound 20]
[1]
  MIC: 3.12 µg/mL (≈ 6.23 µM)
[12]
  antimicrobial activity against the tested strains: enhanced activity against all the tested strains
[16]
  selectivity factor (IC50/MIC): ≤ 48.7
[2]; [21]
  MIC: > 50 µg/mL
[3]
  MIC: 3.12 µg/mL (≈ 6.23 µM)
[4]
  MIC: > 50 µg/mL
[5]
  MIC: 0.78 µg/mL (≈ 1.56 µM)
[14]
  membrane disruption activity, PI/SYTO-9 ratio: more potent membrane disruption activity than vancomycin
[6]
  MIC: 3.12 µg/mL (≈ 6.23 µM)
[7]
  MIC: 0.78 µg/mL (≈ 1.56 µM)
[8]
  MIC: 6.25 µg/mL (≈ 12.5 µM)
[17]; S. aureus ATCC 33599 (MRSA)
  MBC as multiple of the MIC: 8
[17]; [23]
  MBC: 6.25 µg/mL (≈ 12.5 µM)
  MIC: 0.78 µg/mL (≈ 1.56 µM)
[18]; 4xMIC, 24 hours at 35 °C
  time kill effect: mild bactericidal effect
[18]; 8xMIC
  time kill effect: strongly bactericidal
  time to kill all bacteria: ≤ 4 h
[10]
  MIC: 3.12 µg/mL (≈ 6.23 µM)

## O=C(O)c1ccc(-n2cc(/C=N/Nc3cc(F)ccc3F)c(-c3ccc4ccccc4c3)n2)cc1 [Compound 19]
[1]
  MIC: 3.12 µg/mL (≈ 6.67 µM)
[19]
  inhibition of biofilm formation: most effective compound
[12]
  antimicrobial activity against the tested strains: enhanced activity against all the tested strains
[16]
  selectivity factor (IC50/MIC): ≤ 48.7
[2]; [21]
  MIC: > 50 µg/mL
[3]
  MIC: 3.12 µg/mL (≈ 6.67 µM)
[4]
  MIC: > 50 µg/mL
[5]
  MIC: 1.56 µg/mL (≈ 3.33 µM)
[14]
  membrane disruption activity, PI/SYTO-9 ratio: more potent membrane disruption activity than vancomycin
[20]
  destruction of preformed biofilm: potent activity
[6]
  MIC: 1.56 µg/mL (≈ 3.33 µM)
[7]
  MIC: 0.78 µg/mL (≈ 1.67 µM)
[8]
  MIC: 3.12 µg/mL (≈ 6.67 µM)
[10]
  MIC: 3.12 µg/mL (≈ 6.67 µM)
